Pf Dd2 growth: blocks growth of Plasmodium falciparum Dd2 parasites. P. falciparum Dd2 growth, SYBR Green, 72 h; hits give low values. actives 2.3% (n = 94,000). activity change, % at 10 µM; in the data active means activity change below about -80%
IDH1 R132H inh: inhibitors of human IDH1 R132H; O75874; IDH1 R132H reductase, diaphorase/resazurin fluorescence, 60 min; inhibition, % at 10 µM; actives 0.18% (n = 70,000); in the data active means inhibition above about 34%
KDM4C inh: blocks human GASC-1 (KDM4C) demethylase activity; Q9H3R0; GST-KDM4C 2-372, H3K9me3 peptide, LANCE TR-FRET; inhibition, % at 12.5 µM; actives 0.15% (n = 96,000);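 active means mean replicate inhibition above about 25%, with at least 55% of replicates also reaching it, limit read from the data, passing the limit was not always enough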
Target sequence (Q9H3R0 2-372 limits assumed): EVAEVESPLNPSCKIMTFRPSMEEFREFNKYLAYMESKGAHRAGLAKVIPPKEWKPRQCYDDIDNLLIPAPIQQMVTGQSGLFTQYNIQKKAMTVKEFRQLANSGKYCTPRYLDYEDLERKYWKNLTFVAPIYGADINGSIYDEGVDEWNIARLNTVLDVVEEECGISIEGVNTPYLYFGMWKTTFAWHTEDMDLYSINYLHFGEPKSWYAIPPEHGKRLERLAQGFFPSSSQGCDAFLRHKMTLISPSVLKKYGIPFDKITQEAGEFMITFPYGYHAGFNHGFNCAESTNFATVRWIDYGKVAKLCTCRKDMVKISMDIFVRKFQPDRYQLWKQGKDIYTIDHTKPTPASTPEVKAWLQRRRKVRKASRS
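reagent = H3K9me3 peptide substrate, Fe(II), 2-oxoglutarate | system = GST-tagged GASC-1 (JMJD2C) catalytic fragment, aa 2-372 | amount = enzyme final amount 10 nM | read-out = Fall in 671/618 emission ratio as inhibition | medium = HEPES buffer, pH 7.5, plus ascorbate | schedule = 30 min reaction, 60 min detection, RT | measured by = LANCE TR-FRET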
T cruzi growth: inhibitors of T. cruzi proliferation; actives 5.9% (n = 77,000); inhibition, % at 8.34 µM; T. cruzi beta-gal in NIH3T3, GalScreen luminescence, 90 h; AID 624255;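 active means mean inhibition above about 93%, with at least 55% of replicates each passing it, limit read from the data, passing the limit was not always enough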
Of the large screens only hits and unclear results are named; the others gave an inactive call; ! = a repeat was not active. Shown are actives, neighbours in structure and some others; about 5.9% of the full set was active somewhere.

CCCN(C)C[C@H]1OCCCC[C@@H](C)Oc2ccc(NS(=O)(=O)c3ccc(Cl)cc3)cc2C(=O)N([C@@H](C)CO)C[C@H]1C	Pf Dd2 growth -85.9
CCn1c(SCc2nc3ccccc3[nH]2)nnc1-c1cccc(Cl)c1	none (no result: Pf Dd2 growth, KDM4C inh, T cruzi growth)
CC1CCC(O)C2C=CC(C)(O)C(C)(C(=O)CCO)C12 (configuration not stated)	none (no result: Pf Dd2 growth, KDM4C inh, T cruzi growth)
C[C@@H]1CN([C@H](C)CO)C(=O)c2cc(NC(=O)C3CCCCC3)ccc2O[C@@H](C)CCCCO[C@H]1CN(C)Cc1ccc(Cl)c(Cl)c1	Pf Dd2 growth -90.3
COC(=O)COc1cccc(NC(=O)c2ccccc2Cl)c1	none (no result: Pf Dd2 growth, KDM4C inh, T cruzi growth)
C[C@@H]1CN([C@H](C)CO)C(=O)c2c(c3ccccc3n2C)-c2ccccc2CO[C@H]1CN(C)S(=O)(=O)c1ccc(C(F)(F)F)cc1	Pf Dd2 growth -89 (no result: IDH1 R132H inh, T cruzi growth)
C[C@@H]1CN([C@@H](C)CO)C(=O)c2cccc(NC(=O)CCCCCC(=O)Nc3ccccc3N)c2O[C@@H]1CN(C)Cc1ccccc1	Pf Dd2 growth -87 (no result: IDH1 R132H inh, T cruzi growth)
C[C@@H]1CN([C@@H](C)CO)C(=O)c2cccc(NC(=O)CCCCCC(=O)Nc3ccccc3N)c2O[C@H]1CN(C)Cc1ccc(-c2ccccc2)cc1	Pf Dd2 growth -91 (no result: T cruzi growth)
COc1ccc(OC)c(NC(=O)CSc2nc(C)cc(C)n2)c1	none (no result: Pf Dd2 growth, KDM4C inh, T cruzi growth)
CO[C@@H]1CN(C)C(=O)c2cc(NC(=O)c3ccc(Oc4ccccc4)cc3)ccc2OC[C@@H](C)NC[C@@H]1C	Pf Dd2 growth -92
C[C@@H]1CN([C@H](C)CO)S(=O)(=O)c2ccc(-c3ccncc3)cc2O[C@@H]1CN(C)Cc1ccncc1	none (no result: IDH1 R132H inh)
COc1ccc(S(=O)(=O)N(C)C[C@@H]2Oc3c(NC(=O)CCCCCC(=O)Nc4ccccc4N)cccc3C(=O)N([C@H](C)CO)C[C@@H]2C)cc1	Pf Dd2 growth -85 (no result: T cruzi growth)
NC(=O)C1CC(=O)N(c2ccc(OCC(=O)Nc3cc(Cl)cc(Cl)c3)cc2)C1 (configuration not stated)	none (no result: Pf Dd2 growth, KDM4C inh, T cruzi growth)
Cc1ccccc1NC(=O)CSc1nc(N)c2c3c(sc2n1)COC(C)(C)C3	none (no result: Pf Dd2 growth, KDM4C inh, T cruzi growth)
CC(C)NS(=O)(=O)c1ccc(OCC(=O)O)c(Cl)c1	none (no result: Pf Dd2 growth, KDM4C inh, T cruzi growth)
CN(C)c1ccc2c(c1)[C@H]1C[C@H](CC(=O)NCc3ccccn3)O[C@H](CO)[C@H]1O2	KDM4C inh 34
C[C@H]1CCCCO[C@@H](CN(C)CC2CCCCC2)[C@@H](C)CN([C@@H](C)CO)C(=O)c2cc(NC(=O)CCCN(C)C)ccc2O1	Pf Dd2 growth -88.6 (no result: IDH1 R132H inh)
O=C(c1ccc(F)cc1)N1CC(=O)N2[C@H](C1)[C@@H](c1ccc(-c3cccnc3)cc1)[C@@H]2CO	Pf Dd2 growth -89 (no result: IDH1 R132H inh, T cruzi growth)
C[C@H]1CN([C@@H](C)CO)C(=O)c2c(c3ccccc3n2C)-c2ccccc2CO[C@H]1CN(C)Cc1ccc(C(F)(F)F)cc1	Pf Dd2 growth inconclusive (no result: IDH1 R132H inh, T cruzi growth)
COc1cccc(-c2ccc3c(c2)[C@H]2[C@H](CCN2C(=O)C2CCCCC2)[C@@H](CO)N3)c1	Pf Dd2 growth -88 (no result: IDH1 R132H inh, T cruzi growth)
CCC(=O)N1CCCCN2[C@H](CO)[C@H](c3ccc(C#Cc4ccccc4F)cc3)[C@H]2C1	none (no result: IDH1 R132H inh)
CCCN(C)C[C@H]1OCCCC[C@@H](C)Oc2ccc(NS(=O)(=O)c3ccc(C)cc3)cc2C(=O)N([C@@H](C)CO)C[C@H]1C	Pf Dd2 growth -86.1 (no result: IDH1 R132H inh)
C[C@@H]1CCCCO[C@H](CN(C)Cc2ccc(Cl)c(Cl)c2)[C@@H](C)CN([C@@H](C)CO)C(=O)c2cc(NC(=O)C3CCCCC3)ccc2O1	Pf Dd2 growth -91.3 (no result: IDH1 R132H inh)
O=C(C1CCCO1)N1N=C(c2c(-c3ccccc3)c3cc(Cl)ccc3[nH]c2=O)CC1c1ccco1 (configuration not stated)	none (no result: Pf Dd2 growth, KDM4C inh, T cruzi growth)
C[C@H](CO)N1C[C@H](C)[C@H](CN(C)C(=O)Nc2cccc(C(F)(F)F)c2)OCc2ccccc2-c2ccccc2C1=O	none
C[C@H]1CCCCO[C@H](CN(C)Cc2ccccc2)[C@@H](C)CN([C@@H](C)CO)C(=O)c2cc(NC(=O)Nc3cccc4ccccc34)ccc2O1	none (no result: IDH1 R132H inh, T cruzi growth)
O=C(c1ccccc1F)N1CC(=O)N2[C@H](C1)[C@@H](c1ccc(-c3cccnc3)cc1)[C@@H]2CO	Pf Dd2 growth -87 (no result: IDH1 R132H inh, T cruzi growth)
C[C@@H]1CCCCO[C@H](CN(C)Cc2ccc3c(c2)OCO3)[C@H](C)CN([C@H](C)CO)C(=O)c2cc(NS(=O)(=O)c3ccc(Cl)cc3)ccc2O1	Pf Dd2 growth -82.8!
COc1ccc(S(=O)(=O)N(C)C[C@@H]2Oc3c(NC(=O)CCCCCC(=O)Nc4ccccc4N)cccc3C(=O)N([C@@H](C)CO)C[C@H]2C)cc1	Pf Dd2 growth -83 (no result: T cruzi growth)
Cc1nc(SCC(=O)Nc2ccc(Oc3ccccc3)cc2)n[nH]1	none (no result: Pf Dd2 growth, KDM4C inh, T cruzi growth)
C[C@@H]1CN([C@@H](C)CO)C(=O)c2cccc(NC(=O)Nc3ccc(C(F)(F)F)cc3)c2O[C@@H]1CN(C)S(=O)(=O)c1ccc(Cl)cc1	T cruzi growth 107
O=C(c1cccc(F)c1)N1CC(=O)N2[C@H](C1)[C@@H](c1ccc(-c3cccnc3)cc1)[C@@H]2CO	Pf Dd2 growth -88 (no result: IDH1 R132H inh, T cruzi growth)
COc1ccc(CN(C)C[C@H]2OCCCC[C@@H](C)Oc3ccc(NC(=O)CCCCCC(=O)Nc4ccccc4N)cc3C(=O)N([C@H](C)CO)C[C@@H]2C)cc1	Pf Dd2 growth -83 (no result: IDH1 R132H inh, T cruzi growth)
COc1cccc(S(=O)(=O)N2CCCCN3[C@H](CO)[C@@H](c4ccc(-c5cncnc5)cc4)[C@H]3C2)c1	none (no result: IDH1 R132H inh)
C[C@@H]1CCCCO[C@H](CN(C)Cc2ccc(C(F)(F)F)cc2)[C@H](C)CN([C@@H](C)CO)C(=O)c2cc(NC(=O)CCCN(C)C)ccc2O1	Pf Dd2 growth -89.0
N#C[C@@H]1[C@H](c2ccccc2-c2cccc(F)c2)[C@H](CO)N1C(=O)C1CCCC1	Pf Dd2 growth -95 (no result: IDH1 R132H inh, T cruzi growth)
C[C@@H]1CCCCO[C@@H](CN(C)C(=O)C2CCCCC2)[C@H](C)CN([C@H](C)CO)C(=O)c2cc(NC(=O)Nc3ccc4c(c3)OCO4)ccc2O1	T cruzi growth 106.6
Cc1ccc(-c2ccccc2[C@H]2[C@@H](C#N)N(C(=O)c3cccc(F)c3)[C@H]2CO)cc1	Pf Dd2 growth -91 (no result: IDH1 R132H inh, T cruzi growth)
C/C=C/c1ccc2c(c1)O[C@@H](CN(C)C(=O)c1ccccc1)[C@@H](C)CN([C@@H](C)CO)S2(=O)=O	none (no result: T cruzi growth)
